From ChEMBL document CHEMBL1221207, “Expanding the promiscuity of a natural-product glycosyltransferase by directed evolution” (Nat Chem Biol, 2007) come the findings set out here.

The subject of data set [1] is T1, Oleandomycin glycosyltransferase (Streptomyces antibioticus), Q53685 [P67T,S132F,A242V].
T1 sequence (whole entry): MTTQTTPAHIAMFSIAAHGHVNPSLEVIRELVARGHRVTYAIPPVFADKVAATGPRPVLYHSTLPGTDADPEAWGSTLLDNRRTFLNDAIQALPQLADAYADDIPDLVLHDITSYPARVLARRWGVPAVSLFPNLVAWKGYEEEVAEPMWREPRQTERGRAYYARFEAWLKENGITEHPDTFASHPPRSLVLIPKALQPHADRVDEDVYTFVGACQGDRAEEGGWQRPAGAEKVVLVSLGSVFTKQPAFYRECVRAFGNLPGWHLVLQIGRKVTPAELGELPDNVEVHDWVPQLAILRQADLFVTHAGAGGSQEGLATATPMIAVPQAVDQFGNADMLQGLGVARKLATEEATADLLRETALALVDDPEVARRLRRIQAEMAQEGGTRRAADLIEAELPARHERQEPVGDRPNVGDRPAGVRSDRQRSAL
As to the kind of experiment: Activity of Streptomyces antibioticus OleD P67T/S132F/A242V mutant assessed as as rate of glucoside formation measured as nanomoles of product formed per minute per mg of enzyme.

In data set [2] the target is T2, Oleandomycin glycosyltransferase (Streptomyces antibioticus) (UniProt Q53685).
T2 sequence (whole entry): T1 sequence (whole entry) with T67P, F132S, V242A
Put plainly: Activity at Streptomyces antibioticus wild-type OleD assessed as as rate of glucoside formation measured as nanomoles of product formed per minute per mg of enzyme.

Data set [3] addresses T2, Oleandomycin glycosyltransferase (Streptomyces antibioticus). As to the kind of experiment: Activity of Streptomyces antibioticus OleD […] mutant assessed as as rate of glucoside formation measured as nanomoles of product formed per minute per mg of enzyme.
Data set [4] deals with T3, Oleandomycin glycosyltransferase (Streptomyces antibioticus), Q53685 [A242V].
T3 sequence (whole entry): T1 sequence (whole entry) with T67P, F132S
Put plainly: Activity of Streptomyces antibioticus OleD A242V mutant assessed as as rate of glucoside formation measured as nanomoles of product formed per minute per mg of enzyme.

Data set [5] has as its system T4, Oleandomycin glycosyltransferase (Streptomyces antibioticus), Q53685 [P67T].
T4 sequence (whole entry): T1 sequence (whole entry) with F132S, V242A
Put plainly: Activity of Streptomyces antibioticus OleD P67T mutant assessed as as rate of glucoside formation measured as nanomoles of product formed per minute per mg of enzyme.

Substrate in data set [6]: Cc1cc(=O)oc2cc(O)ccc12
Put plainly: Activity of Streptomyces antibioticus wild-type OleD assessed as as rate of glucoside formation at 10 mM using varying NDP sugar UDP-glucose concentration by enzyme kinetics assay. The method, boiled down: (§1)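 Steady-state kinetics of wild-type OleD glucosylating the acceptor 4-methylumbelliferone to its 7-O-glucoside, with the acceptor fixed at 10 mM and donor UDP-glucose as the variable substrate. Apparent donor kinetic parameters were taken from the rate versus UDP-glucose concentration data.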

Substrate in data set [7]: Cc1cc(=O)oc2cc(O)ccc12
As to the kind of experiment: Ratio of Kcat to Km for Streptomyces antibioticus wild-type OleD assessed as as rate of glucoside formation using varying compound concentration by enzyme kinetics assay. The method, boiled down:
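Wild-type OleD steady-state kinetics with 4-methylumbelliferone as the variable acceptor, up to 10 mM (its solubility limit in water/DMSO), and UDP-glucose as donor. Read-out was the rate of glucoside formation. kcat/Km was obtained by linear regression of rate against acceptor concentration.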

Substrate in data set [8]: Cc1cc(=O)oc2cc(O)ccc12
Put plainly: Ratio of Kcat to Km for Streptomyces antibioticus wild-type OleD assessed as as rate of glucoside formation at 10 mM using varying NDP sugar UDP-glucose concentration by enzyme kinetics assay. Summed up: as §1

Substrate in data set [9]: Cc1cc(=O)oc2cc(O)ccc12
Put plainly: Ratio of Kcat to Km for Streptomyces antibioticus OleD P67T/S132F/A242V mutant assessed as as rate of glucoside formation using varying compound concentration by enzyme kinetics assay. Summed up:
(§2)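 Steady-state kinetics with the acceptor 4-methylumbelliferone as the variable substrate and UDP-Glc as donor. The acceptor limit was its solubility in water/DMSO, 10 mM. Apparent Km and kcat were derived from the saturation curve.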

Substrate in data set [10]: Cc1cc(=O)oc2cc(O)ccc12
As to the kind of experiment: Activity of Streptomyces antibioticus OleD P67T/S132F/A242V mutant assessed as as rate of glucoside formation using varying compound concentration by enzyme kinetics assay. The method, boiled down:
as §2

Substrate in data set [11]: Cc1cc(=O)oc2cc(O)ccc12
As to the kind of experiment: Activity of Streptomyces antibioticus OleD P67T/S132F/A242V mutant assessed as rate of glucoside formation at 10 mM using varying NDP sugar UDP-glucose concentration by enzyme kinetics assay. Summed up: (§3)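 Steady-state kinetics with donor UDP-Glc varied at a fixed concentration of the acceptor 4-methylumbelliferone. The result was reported as an apparent donor Km, with kcat from the same analysis.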

Substrate in data set [12]: Cc1cc(=O)oc2cc(O)ccc12
Put plainly: Ratio of Kcat to Km for Streptomyces antibioticus OleD P67T/S132F/A242V mutant assessed as rate of glucoside formation at 10 mM using varying NDP sugar UDP-glucose concentration by enzyme kinetics assay. Summed up: as §3

Substitutions are numbered along the chain they refer to. In names and notes the source's numbering stands.

On to `CO[C@H]1C[C@H](O[C@H]2[C@H](C)[C@@H](O[C@@H]3O[C@H](C)C[C@H](N(C)C)[C@H]3O)[C@@H](C)C[C@@]3(CO3)C(=O)[C@H](C)[C@@H](O)[C@@H](C)[C@@H](C)OC(=O)[C@@H]2C)O[C@@H](C)[C@@H]1O`, for which the Activity stood at 13 nmol/min in data set [1]; 700 nmol/min in data set [2]; 1490 nmol/min in data set [3]; 70 nmol/min in data set [4]; 200 nmol/min in data set [5].

Consider `O=c1c(O)c(-c2ccc(O)cc2)oc2cc(O)cc(O)c12`, for which the Activity is 28 nmol/min in data set [1]; 13.2 nmol/min in data set [2]; 23 nmol/min in data set [3]; 15.3 nmol/min in data set [4]; 99.9 nmol/min in [5].

As for `O=c1c(-c2ccc(O)cc2)coc2cc(O)cc(O)c12`, the Activity came to 26 nmol/min in data set [1]; 3.4 nmol/min in data set [2]; 8.8 nmol/min in [3]; 14.1 nmol/min in data set [4]; 28.8 nmol/min in data set [5].

Regarding `CC(C)=CCc1cc(C(=O)Nc2c(O)c3ccc(O)c(C)c3oc2=O)ccc1O`, the Activity is 1.14 nmol/min in data set [1]; 0.24 nmol/min in data set [2]; 0.49 nmol/min in data set [3]; 0.33 nmol/min in data set [4]; 0.65 nmol/min in data set [5].

As to `O=C(O)c1cc2ccc(O)cc2oc1=O`, the Activity amounted to 0.62 nmol/min in data set [1]; 0.01 nmol/min in data set [2]; 0.022 nmol/min in data set [3]; 0.01 nmol/min in data set [4]; 0.022 nmol/min in data set [5].

Turning to `O=c1c(-c2ccc(O)cc2)coc2cc(O)ccc12`, the Activity in [1] amounted to 24 nmol/min; in data set [2], 4.2 nmol/min; in data set [3], 5.5 nmol/min; in data set [4], 8.5 nmol/min; in [5], 16 nmol/min.

Consider `O=C(O)Cc1cc(=O)oc2cc(O)ccc12`, for which the Activity came out at 3.6 nmol/min in [1], 0.08 nmol/min in data set [3], 0.16 nmol/min in data set [4] and 0.22 nmol/min in data set [5].

B1: Oleandomycin glycosyltransferase (Streptomyces antibioticus), Q53685 (protein)
chain: T1 sequence (whole entry) with T67P, F132S, V242A
As for B1, in [6], the Km was 300 µM. Also, the turnover number (kcat) in [6] amounted to 0.00867 s⁻¹. Also, the kcat/Km in [7] turned out to be 3 M⁻¹ s⁻¹; in data set [8], 28.8 M⁻¹ s⁻¹.

B2: Oleandomycin glycosyltransferase (Streptomyces antibioticus), Q53685 P67T,S132F,A242V (protein)
chain: T1 sequence (whole entry)
Turning to B2, the kcat/Km in [9] is 177 M⁻¹ s⁻¹; in data set [12] it was 717 M⁻¹ s⁻¹. Besides, the Km in data set [10] was 140 µM; in [11], 0.03 min⁻¹. Further, the catalytic constant (kcat) in data set [10] amounted to 0.0247 s⁻¹; in data set [11], 0.0215 s⁻¹.

By kcat is commonly meant the maximal rate divided by the concentration of active sites. A word on the kcat/Km: it is the turnover number divided by the Michaelis constant.
